Experimental data gathered from unrelated publications.
Protocols differ between the studies behind these lines.
Organism: Plasmodium falciparum
Read-out: parasite growth

`CC1=C(C)C(c2ccc[nH]2)=NC1=Cc1ccc(CCCCCCCCCC(C)O)[nH]1` (stereo not drawn) gave an IC50 of 1.19 µM (DD2; drug-resistant strain, blood stage).
`Brc1ccc2c(c1)nc(C1CCNCC1)n2Cc1ccccc1` has an IC50 of 0.061 µM (K1; drug-resistant strain, blood stage).
With `O=C(Nc1ccc(F)cc1C(=O)O)c1ccc(-c2ccccc2)cc1` the IC50 was 0.00943 µM (resazurin; NF54; 48 h; gametocyte).
For `C[C@@H]1CC[C@H]2[C@@H](C)C(=O)O[C@@H]3O[C@@]4(C)CC[C@@H]1[C@]32OO4`, the IC50 was 0.0038 mg/L (W2; 72 h; drug-resistant strain, blood stage).
`COC1=CC(c2cccn2C)=NC1=Cc1ccc(CCCCCCCCCC(C)O)[nH]1` (stereo not drawn) gave an IC50 of > 2.5 µM (DD2; drug-resistant strain, blood stage).
The IC50 of `C[C@@H]1CC[C@H]2[C@@H](C)C(=O)O[C@@H]3O[C@@]4(C)CC[C@@H]1[C@]32OO4` is reported as 0.005 mg/L (D6; blood stage).
`CCN(CC)CCCC(C)Nc1ccnc2cc(Cl)ccc12` (stereo not drawn) has an IC50 of 0.31 µM (W2; drug-resistant strain).
The IC50 of `COC1=CC(c2ccco2)=NC1=Cc1ccc(CCCCCCCCCC(C)O)[nH]1` (stereo not drawn) is reported as > 2.5 µM (7G8; drug-resistant strain, blood stage).
`CCN(CC)CCCC(C)Nc1ccnc2cc(Cl)ccc12` (stereo not drawn) has an IC50 of 0.234 mg/L (imaging; W2; 48 h; drug-resistant strain, blood stage).
`NCCCNc1nc2cc(Br)ccc2n1Cc1ccccc1` gave an IC50 of 1.01 µM (K1; drug-resistant strain, blood stage).
`COC1=CC(c2ccc[nH]2)=NC1=Cc1ccc(CCCCCCCCCCO)[nH]1` has an IC50 of 0.08 µM (DD2; drug-resistant strain, blood stage).
`CCN(CC)CCCC(C)Nc1ccnc2cc(Cl)ccc12` (stereo not drawn) gave an IC50 of 0.15 mg/L (W2; drug-resistant strain, blood stage).
With `CCN(CC)CCCC(C)Nc1ccnc2cc(Cl)ccc12` (stereo not drawn) the IC50 was 0.28 µM (K1; drug-resistant strain, blood stage).
With `COc1cc(CO)c(-c2ccc3c(c2O)[C@@H](C)N[C@H](C)C3)c2cccc(O)c12` the IC50 was 0.303 µM (SYBR Green; W2; drug-resistant strain, blood stage).
The IC50 of `CCN(CC)CCCC(C)Nc1ccnc2cc(Cl)ccc12` (stereo not drawn) is reported as 0.102 µM (DD2; drug-resistant strain, blood stage).
With `Clc1ccc2c(N3CCN(CCCN4CCN(c5ccnc6cc(Cl)ccc56)CC4)CC3)ccnc2c1` the IC50 was 0.0044 µM (3D7; blood stage).
For `CCc1ccc(C2=NC(=Cc3ccc(CCCCCCCCCC(C)O)[nH]3)C(OC)=C2)[nH]1` (stereo not drawn), the IC50 was 0.015 µM (DD2; drug-resistant strain, blood stage).
`CCN(CC)CCCC(C)Nc1ccnc2cc(Cl)ccc12` (stereo not drawn) gave an IC50 of 0.0109 µM (blood stage).
For `Clc1ccc2c(nc(N3CCNCC3)n2Cc2ccccc2)c1Cl`, the IC50 was 0.032 µM (K1; drug-resistant strain, blood stage).
With `COC1=CC(c2ccc[nH]2)=NC1=Cc1ccc(CCCCCCCCCCCO)[nH]1` the IC50 was 0.036 µM (DD2; drug-resistant strain, blood stage).
For `OC(c1cc(C(F)(F)F)nc2c(C(F)(F)F)cccc12)C1CCCCN1` (stereo not drawn), the IC50 was 0.0048 µM (3D7; blood stage).
`COC1=CC(c2ccc[nH]2)=NC1=Cc1ccc(CCCCCCCCCCCCO)[nH]1` gave an IC50 of 0.058 µM (7G8; drug-resistant strain, blood stage).
The IC50 of `CCCCCCCCCCOc1cc2c(O)c(C(=O)OCC)cnc2cc1OCC` is reported as < 0.0057 µM (SYBR Green; 3D7; blood stage).
With `Clc1ccc2c(c1)nc(NCCNCc1ccccc1)n2Cc1ccccc1` the IC50 was 0.212 µM (K1; drug-resistant strain, blood stage).
